Fh CTSL1 inh = blocks F. hepatica cathepsin L1 in PFM18AAP counter-screen; AID 1906; inhibition, % at 5.96 µM; hit rate 0.49% among 300,000; recombinant F. hepatica cathepsin L1, Z-Leu-Arg-MCA fluorescence;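 active = inhibition above the mean of all tested compounds plus 3 SD, set per screening campaign, cut at about 17% in these data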;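 note: 0% = plate median of test compound wells and 100% = 1 µM Z-Phe-Ala-diazomethylketone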
GSTO1 counter = counter-screen for RBBP9 inhibitors: inhibitors of human GSTO1 | P78417 | recombinant GSTO1, activity-based probe fluorescence polarization | inhibition, % at 5.96 µM | hit rate 1.1% among 300,000 | AID 1974;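 active = inhibition above the campaign mean inhibition plus 3 SD, cut at about 35% in these data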;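 note: 0% = GSTO1-1 with DMSO and 100% = wells lacking GSTO1-1 enzyme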
TDP2 absorb = TDP2 (human) inhibition, absorbance primary screen; hit rate 0.34% among 370,000; recombinant TDP2, T5PNP hydrolysis, p-nitrophenol absorbance 415 nm; inhibition, % at 12.8 µM; O95551;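 active = inhibition above the mean of all tested compounds plus 3 SD, set per campaign, cut at about 25% in these data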;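 note: 0% = DMSO with enzyme and 100% = buffer with substrate but no TDP2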
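Material: recombinant human TDP2; quantity: TDP2 enzyme at 120 nM final; medium: Tris-HCl pH 7.5 with MgCl2; compound: single concentration, 12.8 µM nominal, with 1% DMSO; incubation: 2 h enzyme incubation at 37 °C; signal: epi absorbance; measure: percent inhibition; benchmarks: high control without enzyme, low control DMSO plus TDP2; repeats: singlicate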
PAD4 inh = inhibitors of human PAD4 | inhibition, % at 6.36 µM | Q9UM07 | AID 485272 | hit rate 0.41% among 330,000 | recombinant PAD4, RCA probe fluorescence polarization;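 active = percent inhibition above a cutoff equal to the mean of all tested compounds plus 3 SD, cut at about 15% in these data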;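 note: 0% = PAD4 with RCA probe and DMSO and 100% = probe without PAD4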
Target sequence (Q9UM07 whole entry, looked up): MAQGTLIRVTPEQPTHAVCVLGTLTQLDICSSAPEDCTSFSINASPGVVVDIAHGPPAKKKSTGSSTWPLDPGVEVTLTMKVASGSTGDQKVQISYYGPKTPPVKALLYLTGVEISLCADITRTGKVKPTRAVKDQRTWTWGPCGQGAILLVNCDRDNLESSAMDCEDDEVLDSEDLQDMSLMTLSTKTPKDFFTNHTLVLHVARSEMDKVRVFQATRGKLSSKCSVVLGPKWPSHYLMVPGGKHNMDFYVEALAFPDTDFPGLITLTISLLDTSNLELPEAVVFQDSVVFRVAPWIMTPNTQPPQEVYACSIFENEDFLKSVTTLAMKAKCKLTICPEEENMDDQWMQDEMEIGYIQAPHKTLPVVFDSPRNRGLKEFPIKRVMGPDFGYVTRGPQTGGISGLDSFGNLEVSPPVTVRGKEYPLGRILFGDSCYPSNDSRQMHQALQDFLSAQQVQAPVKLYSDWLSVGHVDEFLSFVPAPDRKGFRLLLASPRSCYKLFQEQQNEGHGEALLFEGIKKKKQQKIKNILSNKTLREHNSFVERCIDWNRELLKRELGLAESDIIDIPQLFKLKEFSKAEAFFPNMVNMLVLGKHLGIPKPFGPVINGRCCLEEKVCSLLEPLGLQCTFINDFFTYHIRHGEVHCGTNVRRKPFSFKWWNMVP
GSTO1 inh conf = GSTO1 (human) inhibition, confirmation; hit rate 54% among 2,400; recombinant GSTO1, probe fluorescence polarization; inhibition, % at 5.96 µM; shares compounds with GSTO1 counter;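 active = inhibition above the primary screen's cutoff, its mean inhibition plus 3 SD, cut at about 35% in these data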;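 note: loss of polarization as inhibitors block binding of rhodamine sulfonate ester activity probe; 0% = GSTO1 with DMSO and 100% = wells lacking GSTO1 enzyme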
PAD4 FP conf = confirmation of human PAD4 inhibitors; shares compounds with PAD4 inh; recombinant PAD4, RCA probe fluorescence polarization; inhibition, % at 6.36 µM; hit rate 28% among 1,200;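 active = mean inhibition across replicates above the hit cutoff set by the earlier primary screen, cut at about 15% in these data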;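 note: inhibitors block active-site labeling by the probe so polarization falls; 0% = PAD4 with probe and DMSO and 100% = probe without PAD4 enzyme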
TDP2 inh conf = confirmation of human TDP2 inhibitors | shares compounds with TDP2 absorb | recombinant human TDP2, absorbance read-out | inhibition, % at 12.8 µM | hit rate 22% among 1,100 | AID 743263; in the data active = inhibition above about 25%;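 note: 0% = vehicle with enzyme and 100% = no enzyme buffer only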
* = called active by the depositor; nt = not tested or not shown. Shown are actives, neighbours in structure and some others; about 1.4% of the full set was active somewhere.

SMILES | Fh CTSL1 inh | GSTO1 counter | TDP2 absorb | PAD4 inh | GSTO1 inh conf | TDP2 inh conf | others
Clc1cccc(C2Nc3cccc4cccc(c34)N2)c1Cl | 1 | 14 | 9 | -5 | nt | nt
Cc1c(NC(=O)C(C)OC(=O)c2ccc([N+](=O)[O-])s2)c(=O)n(-c2ccccc2)n1C (stereo unspecified) | 28* | 44* | 44* | -10 | 13 | 32*
C[n+]1cccc2c(Br)ccc([O-])c21 | 1 | 41* | 71* | 6 | 14 | 37*
O=C(NNc1ccccc1[N+](=O)[O-])Nc1ccc(Cl)c(Cl)c1 | 6 | -5 | -15 | -5 | nt | nt
O=C(Cc1ccccc1Cl)NC1(O)C(=O)c2ccccc2C1=O | 26* | 67* | 47* | 14 | 67* | 54*
O=C(O)c1ccccc1Nc1ccccc1C(=O)O | 4 | -1 | 7 | -3 | nt | nt
O=S(=O)(Nc1ccc(O)c2ccccc12)c1ccc(F)cc1 | -2 | 64* | 47* | 3 | 11 | 19
COc1ccc(S[C@]2(C(=O)N3CCOCC3)CC(=O)N(c3ccc(OC)cc3)[C@@H]2c2ccc(OC)cc2)cc1 | nt | nt | -13 | nt | nt | nt
Cn1c(=O)c2cc(S(=O)(=O)N3CCN(c4ccccc4Cl)CC3)ccc2n(C)c1=O | nt | nt | 8 | nt | nt | nt
O=C(NC1CCCCN(Cc2ccc(Cl)cc2)C1=O)c1ccc(F)c(F)c1 (stereo unspecified) | nt | nt | -10 | nt | nt | nt
Cc1cc(NC(=O)Cc2c(C)[nH]c3ccccc23)ccc1Oc1cccnc1 | nt | nt | -2 | nt | nt | nt
CC(=O)Nc1ccc(S(=O)(=O)/N=C2\C(=O)c3ccccc3C([O-])=C2n2cc[n+](-c3ccccn3)c2)cc1 | 31* | 77* | 37* | 32* | 82* | 23 | PAD4 FP conf=2
CC(=O)N(C1=C(N)C(=O)c2ccccc2C1=O)c1ccccc1 | 30* | 59* | 29* | 1 | 27 | 20
COc1ccc(NC(=O)CN(C)S(=O)(=O)c2ccc(Br)s2)cc1OC | 2 | 5 | -3 | -1 | nt | nt
CCc1ccc(S(=O)(=O)Nc2ccc(O)c3ccccc23)cc1 | -3 | 53* | 54* | 12 | 2 | 8
COC(=O)N1CCC[C@H]1c1cccc2[nH]cc(C)c12 | nt | nt | 1 | nt | nt | nt
O=C1C=C(Nc2ccccc2C(=O)O)c2ccccc2C1=O | 29* | 75* | 46* | 18* | 88* | 50* | PAD4 FP conf=61*
O=C(NC1=C(NC2CCS(=O)(=O)C2)C(=O)c2ccccc2C1=O)c1ccccc1 (stereo unspecified) | 10 | 81* | 28* | 26* | 71* | 37* | PAD4 FP conf=22*
Cc1ccc(C2CCC3(CCC(=O)N3CCOC(=O)Nc3ccc(F)cc3)CC2)cc1 (stereo unspecified) | nt | nt | -6 | nt | nt | nt
Oc1ccc2ccccc2c1C=Nc1ccc(N2CCOCC2)cc1 | 3 | 41* | 31* | 46* | 38* | 5 | PAD4 FP conf=1
Oc1ccc(Br)cc1CNc1cccc2cccnc12 | -4 | 46* | 30* | -8 | 6 | 15
Cc1cc(=O)oc2c(CN3CCCC3)c(O)c(Cl)cc12 | 3 | 3 | -25 | 1 | nt | nt
Cc1nnc(N/N=C/c2ccccc2O)n1N | 20* | 72* | 59* | 41* | 32 | 26* | PAD4 FP conf=1
CC(C)=CCC1=C(OCC(=O)O)C(=O)c2ccccc2C1=O | 45* | 89* | 47* | 28* | 85* | 67* | PAD4 FP conf=-1
O=C1CCCC2=C1C1(O)C(=O)c3ccccc3C1(O)O2 (stereo unspecified) | 5 | 70* | 53* | 45* | 68* | 59* | PAD4 FP conf=33*
SMILES | Fh CTSL1 inh | GSTO1 counter | TDP2 absorb | PAD4 inh | GSTO1 inh conf | TDP2 inh conf | others
O=C(NN=c1c(=O)c2ccccc2c1=O)c1ccccc1 | 61* | 77* | 57* | 44* | 72* | 78* | PAD4 FP conf=45*
C#CCn1c(=NC(=O)CSC(C)=O)sc2cc(F)ccc21 | -12 | 0 | nt | -2 | nt | nt
Cn1[nH]c(CSc2ccc(Cl)cc2)cc1=O | -5 | 59* | 48* | 38* | 14 | 3 | PAD4 FP conf=6
CCc1ccccc1OCC(=O)Nc1cccc(S(=O)(=O)NCc2ccco2)c1 | nt | nt | -5 | -8 | nt | nt
Nc1ccc2nn(-c3ccc(F)cc3)nc2c1 | -1 | 43* | 34* | -4 | 48* | 12
Oc1c(Br)cc(Br)cc1CNc1cccc2cccnc12 | 29* | 67* | 36* | 18* | 92* | 27* | PAD4 FP conf=-2
CC(C)(C)c1ccc(C(=O)Nc2cc(Cl)c(F)cc2C(=O)O)cc1 | nt | nt | 8 | nt | nt | nt
CCCCOCCCNC(=O)C[C@H]1C(=O)N(CCCOC)C2=CCCCC[C@]21C(=O)OC | nt | nt | 8 | nt | nt | nt
COc1ccc(NC(=O)c2ccc(C)o2)c([N+](=O)[O-])c1 | 2 | 2 | 1 | -1 | nt | nt
Cc1cc2c(c(=O)o1)[C@@]1(C(=O)N(C)c3ccccc31)C1=C(CCCC1=O)O2 | nt | nt | 6 | nt | nt | nt
Cc1[nH]n(-c2ccccc2)c(=O)c1/C=N/NC(=O)COc1ccccc1[N+](=O)[O-] | 2 | 2 | -1 | -9 | nt | nt
COc1ccc(CC(=O)Nc2sc3c(c2C(N)=O)CCCC3)cc1 | 1 | 4 | -1 | -2 | nt | nt
CC(=O)NC(Cc1ccc(F)cc1)C(=O)NC1CCN(C(=O)Nc2cccc(C)c2)CC1 (stereo unspecified) | 3 | 1 | -3 | -6 | nt | nt
C=CCn1c(N)c(C(=O)NCC2CCCO2)c2nc3ccccc3nc21 (stereo unspecified) | -4 | 80* | 35* | 12 | 5 | -8
CCn1c2ccccc2c2cc(NC(=O)c3cc4c(C)nn(-c5ccccc5)c4s3)ccc21 | nt | nt | -3 | nt | nt | nt
Nc1ncnc2oc(-c3ccco3)c(-c3ccco3)c12 | 4 | 56* | 27* | 3 | 20 | -1
O=C(Cn1nc(-c2ccccc2)ccc1=O)NCCc1ccc(F)cc1 | nt | nt | 1 | nt | nt | nt
O=c1cc(-c2cccc([N+](=O)[O-])c2)[nH][nH]1 | 1 | 38* | 71* | 52* | 9 | 15 | PAD4 FP conf=-2
COC(=O)[C@H](C)NC(=O)[C@H](CC(C)C)NC(=O)OC(C)(C)C | nt | nt | 4 | nt | nt | nt
O=c1ccc(=O)n(-c2ccccc2)[nH]1 | 0 | -4 | 4 | 7 | nt | nt
CCN(CC)c1ccc(/C=C2\C(=O)N(c3nnc(C)c(=O)[nH]3)N=C2C)cc1 | 0 | 40* | 26* | 2 | 14 | 4
COC(=O)CSc1nnc(-c2sc3ccccc3c2Cl)o1 | 2 | 1 | 6 | -3 | nt | nt
Nc1ccc(N2CCCCC2)c2nonc12 | 79* | 92* | 82* | 69* | 62* | 89*
O=C1c2ccccc2C(=O)C12OC2c1cccc2ccccc12 (stereo unspecified) | 62* | 75* | 73* | -15 | 71* | 76*
CC1=NN(c2ccc(F)cc2)C(=O)C1C(c1cccc(O)c1)c1c(C)[nH]n(-c2ccc(F)cc2)c1=O (stereo unspecified) | -1 | 58* | 89* | 69* | 36* | 48* | PAD4 FP conf=-8
